The values that follow come from article PMC7395490 (Proceedings of the National Academy of Sciences of the …, 2020).

As a reminder, the IC50 is the concentration that gives 50% inhibition. By half-life is commonly meant the time needed for the level to fall by half in the phase considered.

Where “and” joins values, the source holds several entries; their conditions need not be identical. Equal entries are not always repeated. Entries after “also recorded” stand apart in the source; their conditions may differ. Where two headings read alike, the source gives them in different places.

Series [1] can be described thus: Rhodium and platinum content of tissues after i.p. treatment. It is filed as in vivo, NSG mice. The settings on record: Rh-PPO 1 mpk, oxaliplatin 7.5 mpk i.p.
Series [2] has as its system HCT116 xenograft tumors. Nature of the series: Efficacy experiment 1: tumor volume, i.p. dosing. As to conditions: for tumor volumes at conclusion of study: day 28, Rh-PPO vs oxaliplatin 7.5 mpk i.p. It counts as in vivo, NSG mice. The method in brief:
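NSG mice (23 to 34 g) were given 2.5 × 10^6 HCT116 cells in 100 μL McCoy's 5A with 10% FBS, s.c. in the right flank. At ~100 mm3 (11 to 12 d), mice were randomized (10 to 13/group). Test compound in saline was given i.p. three or four times weekly. Vehicle was 0.9% NaCl. Platinum reference in 5% dextrose was given i.p. twice weekly. Mice also received 2 mL s.c. saline twice weekly. Calipers twice weekly; TV = W2L/2.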

Series [3] deals with HCT116O MMR-deficient cells. As to conditions: cited from earlier work; for IC50: HCT116O MMR-deficient cells.
The conditions of series [4]: cited from earlier work.
For series [5], the system named is HCT116 xenograft tumors. In words: Survival rate and cause of death, efficacy experiment 1. It is filed as in vivo, NSG mice. The method in brief:
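HCT116 s.c. xenograft NSG mice received i.p. vehicle, test compound or platinum reference plus s.c. saline hydration; n = 10 to 13 per group. Mice were removed when found dead, when declining health required killing, or when tumor diameter exceeded 15 mm. Survival versus starting number gave Kaplan–Meier curves. ILS = (DaysT – DaysC)/DaysC against vehicle controls.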

Series [6] in a line: Mouse body weights during i.p. treatment. It counts as in vivo, NSG mice. As to conditions: Rh-PPO treatment groups, both i.p. schedules.
Series [7] concerns HCT116 xenograft tumors. In words: Intratumoral efficacy experiment. It counts as in vivo, NSG mice. The settings on record: 1 mpk intratumoral.
Series [8] is described as follows: Plasma pharmacokinetics after i.p. dose. It is filed as in vivo, NSG mice. As to conditions: for AUC0–8 h / Cmax / t1/2: mouse plasma. The method in brief: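 After the final i.p. dose (0.5 or 1 mpk) in xenograft-bearing NSG mice, blood was taken by cardiac puncture at 0.5, 1, 2, 4 and 8 h (three mice/group/time) into heparinized vials on ice. Plasma was spun at 15,000 × g, 5 min, RT, and stored at −80 °C. Proteins were precipitated with acetonitrile containing a rhodium-complex internal standard. Intact complex was measured by LC-MS/MS; AUC0–8 h came from the concentration curve.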

Series [9] relates to CRC cell lines. As to conditions: on average across CRC cell lines; cited from earlier work.
The nature of series [10]: Stability in rat liver microsomes. It counts as in vitro ADME.
Series [11] is described as follows: Histological analyses of collected tissues. As to conditions: Rh-PPO-treated mice, i.p. It is filed as in vivo, NSG mice.
Series [12] is described as follows: Stability in rat plasma. It is filed as in vitro ADME.
Series [13] can be described thus: Aqueous solubility. It is filed as physicochemical.
In series [14] the test system is NSG mice. Nature of the series: Maximum tolerated dose. It counts as in vivo. The settings on record: for start of notable symptoms of distress and inactivity: mice killed before end of 10-d study. In a few lines: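 Weighed NSG mice received test compound dissolved in saline i.p. at 1, 2, 5 or 15 mpk, once daily for 10 consecutive days. Clinical observations and body weights were recorded daily. Surviving animals were killed with carbon dioxide at study end.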

Series [15] is described as follows: First mouse experiments exploring the administration route. It is filed as in vivo.

As for `O=C1[O][Pt]2([NH][C@@H]3CCCC[C@H]3[NH]2)[O]C1=O` [oxaliplatin, reference compound], the “distribution of metal among organs” value in series [1] is given as “platinum was distributed evenly”. The “tumor volumes at conclusion of study” value in series [2] is given as “statistically similar tumor volumes”. For the same molecule, in series [3], the IC50 was 27.5 µM. Further, the half-life in series [4] was 0.235 h. Moreover, the “mouse deaths: found dead in cage” value in series [5] (7.5 mpk i.p.) was determined as 45.5%.

On to “[Rh(chrysi)(phen)(2-(pyridine-2-yl)propan-2-ol]Cl2 [Rh-PPO]”, for which the “significant mouse weight loss (more than 15% of original body weight)” value in series [6] was “neither treatment schedule resulted in significant mouse weight loss”. The “toxicity of intratumoral administration” value in [7] is “significant systemic toxicity; also recorded: unacceptably toxic”. For the same molecule, the “distribution of metal among organs” value in series [1] is “accumulation of rhodium most significantly in the liver”. In series [8] (0.5 mpk i.p.), the “AUC0–8 h” value is 1.31 µM·h, the Cmax was 450 nM and the t1/2 worked out at 1.11 h. Further, in series [8] (1 mpk i.p.), the “exposure level (Cmax) relative to in vitro cell IC50 of 250 nM” value is about 2.5 fold, the “AUC0–8 h” value is 1.52 µM·h, the Cmax stood at 650 nM and the t1/2 was 1.79 h. For the same molecule, in [8] (i.p. dosing, 0.5 and 1 mpk), the “time to peak plasma concentration” value is reported as at most 30 min. Moreover, the Cmax in series [8] (read-out: maximum plasma concentration (Cmax), 1 mpk i.p.) was 650 nM. The “potency relative to cisplatin” value in [9] is on record as “five times more potent”. For the same molecule, in series [10], the “stability in rat liver microsomes” value was “up to 4 h”. The “reduction in tumor volume relative to vehicle” value in series [2] (Rh-PPO treatment groups (0.5 and 1 mpk i.p.), day 21, efficacy experiment 1) is 25 ± 2.7% and 25%. In series [2], the “tumor volumes at conclusion of study” value was “statistically similar tumor volumes”. For the same molecule, the “organ morphology (histology)” value in series [11] was “normal organ morphology”. The IC50 in [3] was 0.25 µM. Moreover, the “cytotoxicity toward HCT116O compared to HCT116N cells” value in series [3] (MMR-deficient HCT116O vs matched MMR-proficient HCT116N) is “highly potent and selective cytotoxicity”. In addition, the “stability in rat plasma” value in series [12] is on record as “up to 4 h”. In addition, in series [13], the aqueous solubility entry is “high aqueous solubility”. Moreover, the “increase in life span (ILS) relative to vehicle” value in series [5] (Rh-PPO 0.5/1 mpk, oxaliplatin 7.5 mpk i.p.) was 12%. In addition, the “mice killed due to poor health and inactivity” value in series [5] (Rh-PPO 1 mpk, oxaliplatin 7.5 mpk i.p.) is listed as 10%. The “mice that died due to tumors reaching maximum allowable size (15 mm)” value in [5] (both Rh-PPO treatment groups) was found to be 90%. Moreover, the “body weight change in MTD study” value in [14] (1, 2, 5 mpk i.p. daily) is recorded as “lost body weight in a dose-dependent manner”. For the same molecule, the clinical observations entry in [14] (1 mpk i.p. daily for 10 d) was “only mild symptoms of distress; also recorded: tolerated over a 10-d period with minor indications of systemic toxicity”. For the same molecule, the “start of notable symptoms of distress and inactivity” value in [14] (2 mpk i.p. daily) amounted to 4 days. Further, the “start of notable symptoms of distress and inactivity” value in series [14] (5 mpk i.p. daily) turned out to be 2 days. Also, the “tolerability of i.v. administration” value in series [15] (20 mpk i.v.) is recorded as “not well tolerated”. Besides, the oral bioavailability result in [15] (oral) was “zero oral bioavailability”.
